Results from ChEMBL document CHEMBL4311940, “Design, Synthesis, and Biological Evaluation of 4-Methyl Quinazoline Derivatives as Anticancer Agents Simultaneously Targeting Phosphoinositide 3-Kinases and Histone Deacetylases” (J Med Chem, 2019).

Legend:
[1] = system: DU-145; assay: Antiproliferative activity against human DU145 cells after 96 hrs by MTT assay; type: functional, cell-based; details: DU-145, 96 h
[2] = Mutagenicity in Salmonella typhimurium TA98 at 5 to 500 ug/plate in presence of s9 mix by Ames test; type: toxicity, subcellular; details: salmonella enterica subsp. enterica serovar typhimurium
In short: (§1)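 Plate incorporation method at 5, 50 and 500 μg/plate, with and without S9 activation. At least three plates per dose, incubated 72 h at 37 °C, revertants counted. Mean revertants compared with vehicle and positive controls.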

[3] = Mutagenicity in Salmonella typhimurium TA98 at 5 to 500 ug/plate in absence of s9 mix by Ames test; type: toxicity; details: salmonella enterica subsp. enterica serovar typhimurium; in short: as §1
[4] = Mutagenicity in Salmonella typhimurium TA100 at 5 to 500 ug/plate in presence of s9 mix by Ames test; type: toxicity, subcellular; details: salmonella enterica subsp. enterica serovar typhimurium; in short: as §1
[5] = Mutagenicity in Salmonella typhimurium TA102 at 5 to 500 ug/plate in absence of s9 mix by Ames test; type: toxicity; details: salmonella enterica subsp. enterica serovar typhimurium; in short: as §1
[6] = Oral bioavailability in ICR mouse at 30 mg/kg measured after 0.083 to 24 hrs by LC/MS/MS analysis; type: ADME, organism-based; details: in vivo
In short: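 Male-unspecified ICR mice, 3 per group iv (3 mg/kg in 10% DMSO/saline) and 5 per group po (30 mg/kg in 0.5% cmc/0.3% Tween 80). Blood sampled 0.033 (iv) or 0.083 (po) to 24 h. Plasma extracted with acetonitrile, analysed by LC/MS/MS; noncompartmental analysis.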

[7] = system: HCT-116; assay: Induction of apoptosis in human HCT116 cells assessed as late apoptotic cells at 100 nM after 48 hrs by Annexin V-FITC/propidium iodide staining-based flow cytometric analysis (reference value: 3.87%); type: functional
[8] = Mutagenicity in Salmonella typhimurium TA1535 at 5 to 500 ug/plate in absence of s9 mix by Ames test; type: toxicity; details: salmonella enterica subsp. enterica serovar typhimurium; in short: as §1
[9] = system: HCT-116; assay: Induction of apoptosis in human HCT116 cells assessed as late apoptotic cells at 20 nM after 48 hrs by Annexin V-FITC/propidium iodide staining-based flow cytometric analysis (reference value: 3.87%); type: functional
[10] = system: HCT-116; assay: Induction of apoptosis in human HCT116 cells assessed as necrotic cells at 100 nM after 48 hrs by Annexin V-FITC/propidium iodide staining-based flow cytometric analysis (reference value: 5.23%); type: functional
[11] = system: MCF7; assay: Antiproliferative activity against human MCF7 cells after 96 hrs by MTT assay; type: functional, cell-based; details: MCF7, 96 h
[12] = Clearance in ICR mouse at 3 mg/kg, iv measured after 0.033 to 24 hrs by LC/MS/MS analysis; type: ADME, organism-based; details: in vivo
In short: (§2)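 ICR mice; iv 3 mg/kg in 10% DMSO/saline (3 mice/group), blood at 0.033, 0.083, 0.25, 0.5, 1, 2, 4, 8, 12, 24 h; po 30 mg/kg as 0.5% cmc/0.3% Tween 80 suspension (5 mice/group), blood at 0.083–24 h. Plasma extracted with acetonitrile, LC/MS/MS; parameters by noncompartmental analysis.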

[13] = Cmax in ICR mouse at 3 mg/kg, iv measured after 0.033 to 24 hrs by LC/MS/MS analysis; type: ADME, organism-based; set-up: dose 3 mg/kg, route intravenous; details: in vivo; in short: as §2
[14] = Apparent volume of distribution in ICR mouse at 3 mg/kg, iv measured after 0.033 to 24 hrs by LC/MS/MS analysis; type: ADME, organism-based; details: in vivo, read-out: Vz; in short: as §2
[15] = system: HepG2; assay: Antiproliferative activity against human HepG2 cells after 96 hrs by MTT assay; type: functional, cell-based; details: HepG2, 96 h
[16] = system: Bel-7402; assay: Antiproliferative activity against human Bel7402 cells after 96 hrs by MTT assay; type: functional, cell-based; details: Bel-7402, 96 h
[17] = Toxicity in po dosed ICR mouse assessed as maximum tolerated dose; type: organism-based; details: in vivo
In short: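 Male ICR mice, 6−8 weeks old, given one dose; vehicle 0.5% cmc with Tween 80 for oral dosing, saline for intraperitoneal dosing. Clinical signs observed and body weights recorded for 7 consecutive days after dosing to set the maximum tolerated dose.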

[18] = molecular target: Histone deacetylase 8 (Homo sapiens, UniProt Q9BY41); assay: Inhibition of recombinant human full length C-terminal His-tagged HDAC8 expressed in baculovirus infected Sf9 insect cells using Ac-peptide as substrate preincubated for 15 mins followed by substrate addition and measured after 1 hr
In short: (§3)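 Recombinant HDAC isoforms mixed with serially diluted compound in assay buffer for 15 min at room temperature. Ac-peptide substrate then added and incubated 1 h at room temperature. Signal read on a plate reader; IC50 by curve fitting.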

[19] = system: Huh-7; assay: Antiproliferative activity against human HuH7 cells after 96 hrs by MTT assay; type: functional, cell-based; details: Huh-7, 96 h
[20] = AUC (0 to infinity) in ICR mouse at 3 mg/kg, iv measured after 0.033 to 24 hrs by LC/MS/MS analysis; type: ADME, organism-based; set-up: dose 3 mg/kg, time infinity, route intravenous; details: in vivo; in short: as §2
[21] = Mutagenicity in Salmonella typhimurium TA97 at 5 to 500 ug/plate in absence of s9 mix by Ames test; type: toxicity; details: salmonella enterica subsp. enterica serovar typhimurium; in short: as §1
[22] = system: Capan-2; assay: Antiproliferative activity against human Capan2 cells after 96 hrs by MTT assay; type: functional, cell-based; details: Capan-2, 96 h
[23] = system: HGC-27; assay: Antiproliferative activity against human HGC27 cells after 96 hrs by MTT assay; type: functional, cell-based; details: HGC-27, 96 h
[24] = system: MDA-MB-453; assay: Antiproliferative activity against human MDA-MB-453 cells after 96 hrs by MTT assay; type: functional, cell-based; details: MDA-MB-453, 96 h
[25] = Mutagenicity in Salmonella typhimurium TA1535 at 5 to 500 ug/plate in presence of s9 mix by Ames test; type: toxicity, subcellular; details: salmonella enterica subsp. enterica serovar typhimurium; in short: as §1
[26] = system: HCT-116; assay: Induction of apoptosis in human HCT116 cells assessed as necrotic cells at 500 nM after 48 hrs by Annexin V-FITC/propidium iodide staining-based flow cytometric analysis (reference value: 5.23%); type: functional
[27] = AUC (0 to t) in ICR mouse at 30 mg/kg, po measured after 0.083 to 24 hrs by LC/MS/MS analysis; type: ADME, organism-based; set-up: time upper 24 hr, dose 30 mg/kg, time lower 0.083 hr, route oral; details: in vivo; in short: as §2
[28] = AUC (0 to t) in ICR mouse at 3 mg/kg, iv measured after 0.033 to 24 hrs by LC/MS/MS analysis; type: ADME, organism-based; set-up: dose 3 mg/kg, time upper 24 hr, time lower 0.033 hr, route intravenous; details: in vivo; in short: as §2
[29] = molecular target: Phosphatidylinositol 4,5-bisphosphate 3-kinase catalytic subunit beta isoform (Homo sapiens, UniProt P42338); assay: Inhibition of recombinant human PIK3CB using PIP2 as substrate incubated for 1 hr by ADP-glo assay
In short: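 Recombinant PI3Kβ, -γ or -δ, serially diluted compound, PIP2 substrate and ATP combined in kinase buffer. Incubated 1 h at room temperature in the dark, then stopped with ADP-Glo reagent. Luminescence read after kinase detection reagent; IC50 by curve fitting.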

[30] = system: HCT-116; assay: Induction of apoptosis in human HCT116 cells assessed as early apoptotic cells at 100 nM after 48 hrs by Annexin V-FITC/propidium iodide staining-based flow cytometric analysis (reference value: 1.33%); type: functional
[31] = molecular target: Histone deacetylase 4 (Homo sapiens, UniProt P56524); assay: Inhibition of recombinant human full length HDAC4 expressed in baculovirus infected Sf9 insect cells using Ac-peptide as substrate preincubated for 15 mins followed by substrate addition and measured after 1 hr; in short: as §3
Histone deacetylase 4, sequence (P56524 whole entry): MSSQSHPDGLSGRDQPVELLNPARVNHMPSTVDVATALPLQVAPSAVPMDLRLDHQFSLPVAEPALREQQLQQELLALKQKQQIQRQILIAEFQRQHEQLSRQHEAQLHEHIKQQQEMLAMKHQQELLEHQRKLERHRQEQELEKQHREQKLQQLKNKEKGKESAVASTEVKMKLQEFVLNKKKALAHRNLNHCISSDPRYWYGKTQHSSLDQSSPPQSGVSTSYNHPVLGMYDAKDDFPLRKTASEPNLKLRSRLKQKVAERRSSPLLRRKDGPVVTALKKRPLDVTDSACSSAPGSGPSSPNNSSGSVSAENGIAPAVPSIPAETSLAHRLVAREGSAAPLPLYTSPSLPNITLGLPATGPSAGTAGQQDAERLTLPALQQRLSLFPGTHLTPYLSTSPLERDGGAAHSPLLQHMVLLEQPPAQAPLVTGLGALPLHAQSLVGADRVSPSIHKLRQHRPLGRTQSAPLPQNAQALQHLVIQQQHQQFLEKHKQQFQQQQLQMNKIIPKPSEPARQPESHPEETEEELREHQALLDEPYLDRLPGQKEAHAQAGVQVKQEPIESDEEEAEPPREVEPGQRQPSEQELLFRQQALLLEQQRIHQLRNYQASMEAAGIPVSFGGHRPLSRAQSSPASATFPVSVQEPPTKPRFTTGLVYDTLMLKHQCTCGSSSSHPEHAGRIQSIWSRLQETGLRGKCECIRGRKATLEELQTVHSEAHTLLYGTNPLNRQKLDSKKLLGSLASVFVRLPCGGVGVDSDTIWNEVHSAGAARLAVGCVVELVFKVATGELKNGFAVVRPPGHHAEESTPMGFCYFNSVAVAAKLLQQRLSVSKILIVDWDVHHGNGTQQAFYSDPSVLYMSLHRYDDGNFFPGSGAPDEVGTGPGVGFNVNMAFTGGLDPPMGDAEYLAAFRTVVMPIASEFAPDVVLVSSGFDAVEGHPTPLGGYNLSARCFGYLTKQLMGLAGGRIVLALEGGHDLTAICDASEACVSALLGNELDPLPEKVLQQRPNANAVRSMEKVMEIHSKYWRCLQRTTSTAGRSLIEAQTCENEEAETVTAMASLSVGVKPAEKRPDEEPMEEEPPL

Histone deacetylase 8, sequence (Q9BY41 whole entry, canonical isoform): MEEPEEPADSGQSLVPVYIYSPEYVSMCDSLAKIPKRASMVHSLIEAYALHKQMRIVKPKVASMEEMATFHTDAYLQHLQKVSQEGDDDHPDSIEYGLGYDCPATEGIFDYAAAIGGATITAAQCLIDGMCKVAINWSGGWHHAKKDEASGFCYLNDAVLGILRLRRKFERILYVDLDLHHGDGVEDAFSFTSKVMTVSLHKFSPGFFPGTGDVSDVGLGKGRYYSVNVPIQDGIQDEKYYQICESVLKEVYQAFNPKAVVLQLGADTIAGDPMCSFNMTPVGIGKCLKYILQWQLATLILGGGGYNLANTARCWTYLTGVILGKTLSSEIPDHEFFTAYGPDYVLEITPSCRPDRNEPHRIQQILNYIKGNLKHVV
Phosphatidylinositol 4,5-bisphosphate 3-kinase catalytic subunit beta isoform, sequence (P42338 whole entry, canonical isoform): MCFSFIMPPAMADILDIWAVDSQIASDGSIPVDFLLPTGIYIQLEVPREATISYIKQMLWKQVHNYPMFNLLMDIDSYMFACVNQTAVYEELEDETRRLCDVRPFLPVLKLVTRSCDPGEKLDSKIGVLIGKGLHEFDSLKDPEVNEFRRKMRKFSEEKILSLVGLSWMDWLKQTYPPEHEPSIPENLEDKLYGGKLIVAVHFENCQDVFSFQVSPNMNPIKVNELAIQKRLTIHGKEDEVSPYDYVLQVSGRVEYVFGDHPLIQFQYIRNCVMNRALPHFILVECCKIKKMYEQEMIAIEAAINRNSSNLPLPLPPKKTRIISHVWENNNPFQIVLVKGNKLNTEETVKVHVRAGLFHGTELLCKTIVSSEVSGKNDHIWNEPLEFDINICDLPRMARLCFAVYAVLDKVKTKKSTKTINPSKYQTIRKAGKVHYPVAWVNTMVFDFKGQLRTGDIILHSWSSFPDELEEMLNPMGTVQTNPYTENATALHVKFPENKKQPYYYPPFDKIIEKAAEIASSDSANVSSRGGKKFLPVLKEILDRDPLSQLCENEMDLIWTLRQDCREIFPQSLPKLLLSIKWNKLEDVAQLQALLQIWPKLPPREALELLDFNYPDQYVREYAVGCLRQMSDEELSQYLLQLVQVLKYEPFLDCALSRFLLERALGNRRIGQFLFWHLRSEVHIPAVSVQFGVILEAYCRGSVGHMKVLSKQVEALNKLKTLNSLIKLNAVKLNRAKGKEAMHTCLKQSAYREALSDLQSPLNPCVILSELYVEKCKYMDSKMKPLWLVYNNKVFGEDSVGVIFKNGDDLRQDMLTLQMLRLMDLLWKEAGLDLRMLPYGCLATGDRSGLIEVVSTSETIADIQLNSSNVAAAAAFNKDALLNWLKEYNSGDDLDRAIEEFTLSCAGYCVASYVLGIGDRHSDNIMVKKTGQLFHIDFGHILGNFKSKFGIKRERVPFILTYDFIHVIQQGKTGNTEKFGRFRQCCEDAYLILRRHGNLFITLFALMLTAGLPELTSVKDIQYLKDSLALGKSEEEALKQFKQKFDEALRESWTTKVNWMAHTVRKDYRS

COc1ncc(-c2cc(OCCCCCCC(=O)NO)c3ncnc(C)c3c2)cc1F
IC50 [1]: 540 nM
Activity [2]: Non-Toxic
Activity [3]: Non-Toxic
Activity [4]: Non-Toxic
Activity [5]: Non-Toxic
bioavailability ([6]; ICR): 4.2%
Activity [7]: 7.97%
Activity [8]: Non-Toxic
Activity [9]: 5.48%
Activity [10]: 4.64%
IC50 [11]: 2000 nM
clearance [12]: 90 mL/min/kg
Cmax [13]: 3050 ng/mL
Vd [14]: 2.57 L/kg
IC50 [15]: 1100 nM
IC50 [16]: 5200 nM
MTD [17]: > 2000 mg/kg
IC50 [18]: 18 nM
IC50 [19]: 2500 nM
AUC(0-inf) ([20]; ICR): 558 ng·h/mL
Activity [21]: Non-Toxic
IC50 [22]: 430 nM
IC50 [23]: 110 nM
IC50 [24]: 300 nM
Activity [25]: Non-Toxic
Activity [26]: 3.64%
AUC(0-t) [27]: 230 ng·h/mL
AUC(0-t) [28]: 551 ng·h/mL
IC50 [29]: 101 nM
Activity [30]: 6.56%
IC50 [31]: > 1000 nM

COc1ccc(-c2cc(OCCN(C)c3ncc(C(=O)NO)cn3)c3ncnc(C)c3c2)cn1
IC50 [1]: 66 nM
Activity [2]: Non-Toxic
Activity [3]: Non-Toxic
Activity [4]: Non-Toxic
Activity [5]: Non-Toxic
F [6]: 1.7%
Activity [7]: 9.92%
Activity [8]: Non-Toxic
Activity [9]: 5.89%
Activity [10]: 2.99%
IC50 [11]: 1100 nM
clearance [12]: 352 mL/min/kg
Cmax [13]: 417 ng/mL
Vd [14]: 50 L/kg
IC50 [15]: 76 nM
IC50 [16]: 1600 nM
MTD [17]: > 2000 mg/kg
IC50 [18]: 12 nM
IC50 [19]: 240 nM
AUC [20]: 143 ng·h/mL
Activity [21]: Non-Toxic
IC50 [22]: 270 nM
IC50 [23]: 14 nM
IC50 [24]: 4 nM
Activity [25]: Non-Toxic
Activity [26]: 2.82%
AUC(0-t) [27]: 23.1 ng·h/mL
AUC(0-t) [28]: 133 ng·h/mL
IC50 [29]: 279 nM
Activity [30]: 16.8%
IC50 [31]: 972 nM
